Converted amounts (≈) assume the structure as drawn.
Key:
Type in all cases: functional
[1] = system: Pseudomonas aeruginosa; assay: Antibacterial activity against Pseudomonas aeruginosa PAO1 NB52023 expressing mexB and mexX by broth microdilution method
In short: (§1)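 Broth microdilution MICs run per standard CLSI guidelines; P. aeruginosa strains routinely grown at 37°C in Mueller-Hinton or Luria medium.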

[2] = system: Pseudomonas aeruginosa; assay: Induction of […] (PA5471) gene expression in wild type Pseudomonas aeruginosa PAO1 NB52019 at 12 ug/ml relative to control
In short: (§2)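 Duplicate P. aeruginosa NB52019 cultures were diluted 1:100 from overnight into 30 ml Luria broth with or without 12 μg/ml drug, shaken at 180 rpm at 37°C to OD600 0.8, and harvested at 15,000 × g for 10 min. Total RNA was purified with a 40-min on-column DNase I step for transcriptional profiling, and treated cultures were compared with untreated ones.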

[3] = system: Pseudomonas aeruginosa; assay: Antibacterial activity against Pseudomonas aeruginosa PAO1 CDS22 harboring pRC5 by broth microdilution method
In short: (§3)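 Broth microdilution following standard CLSI guidelines. P. aeruginosa strains were routinely cultured at 37°C in Mueller-Hinton or Luria broth. Where plasmids required selection, media carried gentamicin or tetracycline (100 μg/ml) or carbenicillin (100 μg/ml).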

[4] = system: Pseudomonas aeruginosa; assay: Antibacterial activity against Pseudomonas aeruginosa PAO1 CDS13 harboring pSW1 by broth microdilution method; in short: as §3
[5] = system: Pseudomonas aeruginosa; assay: Antibacterial activity against Pseudomonas aeruginosa PAO1 CDS1 expressing 14-bp deleted nfxB at base 92 by broth microdilution method; in short: as §1
[6] = system: Pseudomonas aeruginosa; assay: Antibacterial activity against Pseudomonas aeruginosa PAO1 CDS28 expressing 16-bp deleted fmt at position 833 by broth microdilution method; in short: as §1
[7] = system: Pseudomonas aeruginosa; assay: Antibacterial activity against Pseudomonas aeruginosa PAO1 CDS30 expressing folD G493T, V165R mutant by broth microdilution method; in short: as §3
[8] = system: Pseudomonas aeruginosa; assay: Induction of oprM (PA0427) gene expression in wild type Pseudomonas aeruginosa PAO1 NB52019 at 12 ug/ml relative to control; in short: as §2
[9] = system: Pseudomonas aeruginosa; assay: Antibacterial activity against Pseudomonas aeruginosa PAO1 NB52020 expressing mexAB-oprM by broth microdilution method; in short: as §3
[10] = system: Pseudomonas aeruginosa; assay: Antibacterial activity against Pseudomonas aeruginosa PAO1 NB52022 expressing mexX by broth microdilution method; in short: as §3
[11] = system: Pseudomonas aeruginosa; assay: Antibacterial activity against Pseudomonas aeruginosa PAO1 CDS13 expressing mexAB-oprM fmt C127T, R43C mutant by broth microdilution method; in short: as §3
[12] = system: Pseudomonas aeruginosa; assay: Induction of mexY (PA2018) gene expression in wild type Pseudomonas aeruginosa PAO1 NB52019 at 12 ug/ml relative to control; in short: as §2
[13] = system: Pseudomonas aeruginosa; assay: Induction of mexX (PA2019) gene expression in wild type Pseudomonas aeruginosa PAO1 NB52019 at 12 ug/ml relative to control; in short: as §2
[14] = system: Pseudomonas aeruginosa; assay: Antibacterial activity against Pseudomonas aeruginosa PAO1 NB52021 expressing mexB by broth microdilution method; in short: as §1
[15] = system: Pseudomonas aeruginosa; assay: Antibacterial activity against wild type Pseudomonas aeruginosa PAO1 NB52019 by broth microdilution method; in short: as §3
[16] = system: Pseudomonas aeruginosa; assay: Antibacterial activity against Pseudomonas aeruginosa PAO1 CDS6 expressing nfxB A115C, T39P mutant by broth microdilution method; in short: as §3
[17] = system: Pseudomonas aeruginosa; assay: Antibacterial activity against Pseudomonas aeruginosa PAO1 CDS30 harboring pRC5 by broth microdilution method; in short: as §3
[18] = system: Pseudomonas aeruginosa; assay: Antibacterial activity against Pseudomonas aeruginosa PAO1 CDR2 expressing mexAB-oprM and fmt::aacC1 by broth microdilution method; in short: as §1
[19] = system: Pseudomonas aeruginosa; assay: Antibacterial activity against Pseudomonas aeruginosa PAO1 CDR1 expressing fmt::aacC1 by broth microdilution method; in short: as §1
[20] = system: Pseudomonas aeruginosa; assay: Induction of mexZ (PA2020) gene expression in wild type Pseudomonas aeruginosa PAO1 NB52019 at 12 ug/ml relative to control; in short: as §2
[21] = system: Pseudomonas aeruginosa; assay: Antibacterial activity against Pseudomonas aeruginosa PAO1 CDS28 harboring pSW1 by broth microdilution method; in short: as §3
[22] = system: Pseudomonas aeruginosa; assay: Antibacterial activity against Pseudomonas aeruginosa PAO1 CDS22 expressing mexAB-oprM folD A424C, T142P mutant by broth microdilution method; in short: as §3

For `CCCC[C@H](CN(O)C=O)C(=O)N1CCC[C@H]1C(=O)Nc1ccc(F)c[n+]1[O-]`, which MIC [1] is on record?
The MIC was 8 µg/mL (≈ 20.2 µM).

What about the “fold change (FC)” value [2] of the same compound?
The value was 3.1.

What about the MIC [3] of the same compound?
The MIC was 4 µg/mL (≈ 10.1 µM).

And the MIC [4]?
Its MIC is 4 µg/mL (≈ 10.1 µM).

What about the MIC [5] of the same compound?
Its MIC is greater than 128 µg/mL.

What about the MIC [6] of the same compound?
The MIC was greater than 1020 µg/mL.

What about the MIC [7] of the same compound?
The MIC was greater than 1020 µg/mL.

And the “fold change (FC)” value [8]?
The value was 0.78.

What about the MIC [9] of the same compound?
Its MIC is 4 µg/mL (≈ 10.1 µM).

And the MIC [10]?
Its MIC is 128 µg/mL (≈ 323 µM).

What about the MIC [11] of the same compound?
Its MIC is greater than 128 µg/mL.

What about the “fold change (FC)” value [12] of the same compound?
Its value is 11.7.

And the “fold change (FC)” value [13]?
The value was 11.3.

And the MIC [14]?
The MIC was 64 µg/mL (≈ 161 µM).

And the MIC [15]?
Its MIC is 128 µg/mL (≈ 323 µM).

And the MIC [16]?
Its MIC is greater than 128 µg/mL.

What about the MIC [17] of the same compound?
The MIC was 128 µg/mL (≈ 323 µM).

What about the MIC [18] of the same compound?
Its MIC is greater than 1020 µg/mL.

What about the MIC [19] of the same compound?
Its MIC is greater than 1020 µg/mL.

And the “fold change (FC)” value [20]?
The value was 4.8.

What about the MIC [21] of the same compound?
The MIC was 128 µg/mL (≈ 323 µM).

And the MIC [22]?
The MIC was greater than 128 µg/mL.
